According to ChEMBL document CHEMBL1137338, “Effects of substitution on 9-(3-bromo-4-fluorophenyl)-5,9-dihydro-3H,4H-2,6-dioxa-4- azacyclopenta[b]naphthalene-1,8-dione, a dihydropyridine ATP-sensitive potassium channel opener” (J Med Chem, 2006):

The molecules below were run against Sulfonylurea receptor 2, Kir6.2 (Homo sapiens) (UniProt Q14654+O60706) (assay: Ability to open human urinary bladder Kir6.2 containing SUR2B in Ltk cells by FLIPR assay relative to P1075).
Assay type: functional, cell-based
How it was run: (§1)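 Ltk- cells stably transfected with the Kir6.2/SUR2B exon 17- splice variant. Membrane potential was followed with DiBAC dye in a 96-well cell-based kinetic fluorescence (FLIPR) assay. The highest concentration tested was 10 µM. Each compound's maximal fluorescence response was expressed as % of the response to the reference opener.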

First: CCCC[C@H]1OC(O)=C2C1=NC1=C(C(=O)COC1)[C@H]2c1ccc(F)c(Br)c1 (racemic)
Second: CCC[C@@H]1OC(O)=C2C1=NC1=C(C(=O)COC1)[C@H]2c1ccc(F)c(Br)c1 (racemic)
The Efficacy of the first is lower: 61% for the first, 90% for the second.

First: CCC[C@H]1OC(O)=C2C1=NC1=C(C(=O)COC1)[C@H]2c1ccc(Br)c(Br)c1 (racemic)
Second: CCC[C@H]1OC(O)=C2C1=NC1=C(C(=O)COC1)[C@H]2c1ccc(Br)c(Cl)c1 (racemic)
The Efficacy of the first is higher: 119% for the first, 97% for the second.

First: CCC[C@H]1OC(O)=C2C1=NC1=C(C(=O)COC1)[C@H]2c1ccc(C)c(Br)c1 (racemic)
Second: CCC[C@H]1OC(O)=C2C1=NC1=C(C(=O)COC1)[C@H]2c1ccc(Cl)c(Br)c1 (racemic)
The Efficacy of the first is lower: 104% for the first, 120% for the second.

Compared with CCC[C@H]1OC(O)=C2C1=NC1=C(C(=O)COC1)[C@H]2c1ccc(Cl)c(Cl)c1 (racemic), CCC[C@H]1OC(O)=C2C1=NC1=C(C(=O)COC1)[C@H]2c1ccc(F)c(Cl)c1 (racemic) is lower in Efficacy: 95% for the first, 42% for the second.

Going from CCC[C@H]1OC(O)=C2C1=NC1=C(C(=O)COC1)[C@H]2c1ccc(F)c(I)c1 (racemic) to CCC[C@@H]1OC(O)=C2C1=NC1=C(C(=O)COC1)[C@H]2c1ccc(F)c(Br)c1 (stereo in doubt; 22a), the Efficacy falls from 105% to 82%.

Going from CC[C@@H]1OC(O)=C2C1=NC1=C(C(=O)COC1)[C@H]2c1ccc(F)c(Br)c1 (racemic) to CCC[C@@H]1OC(O)=C2C1=NC1=C(C(=O)COC1)[C@H]2c1ccc(F)c(Br)c1 (stereo in doubt; 22b), the Efficacy falls from 74% to 66%.

Going from CC[C@@H]1OCC(O)=C2C1=NC1=C(C(=O)COC1)[C@H]2c1ccc(F)c(Br)c1 (racemic) to CC[C@H]1OCC(O)=C2C1=NC1=C(C(=O)COC1)[C@H]2c1ccc(Br)c(Br)c1 (racemic), the Efficacy rises from 60% to 76%.

Compared with CC[C@H]1OC(O)=C2C1=NC1=C(C(=O)C(C)(C)OC1)[C@H]2c1ccc(F)c(Br)c1 (racemic), CC[C@H]1OC(O)=C2C1=NC1=C(C(=O)COC1(C)C)[C@H]2c1ccc(F)c(Br)c1 (racemic) is lower in Efficacy: 70% for the first, 48% for the second.

Compared with CC[C@H]1OCC(O)=C2C1=NC1=C(C(=O)COC1)[C@H]2c1ccc(Br)c(Cl)c1 (racemic), CC[C@H]1OCC(O)=C2C1=NC1=C(C(=O)COC1)[C@H]2c1ccc(Cl)c(Br)c1 (racemic) is higher in Efficacy: 46% for the first, 70% for the second.

Going from CC[C@H]1OCC(O)=C2C1=NC1=C(C(=O)COC1)[C@H]2c1ccc(C)c(Br)c1 (racemic) to CC[C@@H]1OCC(O)=C2C1=NC1=C(C(=O)COC1)[C@H]2c1ccc(F)c(Br)c1 (stereo in doubt; 70a), the Efficacy rises from 70% to 87%.

Compared with CC[C@H]1OCC(O)=C2C1=NC1=C(C(=O)COC1)[C@H]2c1ccc(F)c(I)c1 (racemic), CC[C@@H]1OCC(O)=C2C1=NC1=C(C(=O)COC1)[C@H]2c1ccc(F)c(Br)c1 (stereo in doubt; 70b) is higher in Efficacy: 47% for the first, 94% for the second.

Compared with COC[C@H]1OC(O)=C2C1=NC1=C(C(=O)COC1)[C@H]2c1ccc(F)c(Br)c1 (racemic), CC[C@@H]1OC(O)=C2C1=NC1=C(C(=O)COC1)[C@H]2c1ccc(F)c(Br)c1 (stereo in doubt; 20a) is lower in Efficacy: 103% for the first, 101% for the second.

Going from C[C@@H]1OC(O)=C2C1=NC1=C(C(=O)COC1)[C@H]2c1ccc(F)c(Br)c1 (racemic) to C[C@H]1OC(O)=C2C1=NC1=C(C(=O)COC1)[C@H]2c1ccc(F)c(Br)c1 (racemic), the Efficacy falls from 100% to 75%.

Compared with C[C@@H]1OCC2=C(C1=O)[C@@H](c1ccc(F)c(Br)c1)C1=C(O)OCC1=N2 (racemic), C[C@@H]1OCC2=C(C1=O)[C@H](c1ccc(F)c(Br)c1)C1=C(O)OCC1=N2 (racemic) is higher in Efficacy: 81% for the first, 104% for the second.

Going from CC1(C)OCC2=C(C1=O)C(c1ccc(F)c(Br)c1)C1=C(O)OCC1=N2 (single isomer, unassigned; (+)) to C[C@@H]1OCC2=C(C1=O)[C@@H](c1ccc(F)c(Br)c1)C1=C(O)OCC1=N2 (stereo in doubt; 7b), the Efficacy falls from 104% to 94%.

First: O=C1COCC2=C1C(c1ccc(F)c(Br)c1)C1=C(O)OCC1=N2 (stereo in doubt; 6)
Second: CC1(C)OCC2=C(C1=O)C(c1ccc(F)c(Br)c1)C1=C(O)OCC1=N2 (stereo in doubt; 9)
The Efficacy of the first is higher: 92% for the first, 86% for the second.

Compared with CC1(C)OCC2=C(C1=O)C(c1ccc(F)c(Br)c1)C1=C(O)OCC1=N2 (stereo in doubt; 9b), CC[C@H]1OC(O)=C2C1=NC1=C(C(=O)C(C)(C)OC1)[C@H]2c1ccc(F)c(Br)c1 (stereo in doubt; 36a) is higher in Efficacy: 77% for the first, 89% for the second.

Going from C[C@@H]1OC(O)=C2C1=NC1=C(C(=O)COC1)[C@H]2c1ccc(F)c(Br)c1 (stereo in doubt; 17b) to C[C@H]1OC(O)=C2C1=NC1=C(C(=O)COC1)[C@H]2c1ccc(F)c(Br)c1 (stereo in doubt; 18a), the Efficacy falls from 89% to 86%.

C[C@H]1OC(O)=C2C1=NC1=C(C(=O)COC1)[C@H]2c1ccc(F)c(Br)c1 (stereo in doubt; 18b) and CC[C@@H]1OC(O)=C2C1=NC1=C(C(=O)COC1)[C@H]2c1ccc(F)c(Br)c1 (stereo in doubt; 20b) are the same in Efficacy: 85% for the first, 85% for the second.

Compared with CCC[C@H]1OC(O)=C2C1=NC1=C(C(=O)COC1)[C@H]2c1ccc(F)c(Br)c1 (stereo in doubt; 23a), CCCC[C@H]1OC(O)=C2C1=NC1=C(C(=O)COC1)[C@H]2c1ccc(F)c(Br)c1 (stereo in doubt; 29a) is lower in Efficacy: 75% for the first, 62% for the second.

First: COC[C@H]1OC(O)=C2C1=NC1=C(C(=O)COC1)[C@H]2c1ccc(F)c(Br)c1 (stereo in doubt; 25a)
Second: CC(C)C[C@H]1OC(O)=C2C1=NC1=C(C(=O)COC1)[C@H]2c1ccc(F)c(Br)c1 (stereo in doubt; 31a)
The Efficacy of the first is higher: 95% for the first, 66% for the second.

Going from COC[C@H]1OC(O)=C2C1=NC1=C(C(=O)COC1)[C@H]2c1ccc(F)c(Br)c1 (stereo in doubt; 25b) to CCC[C@H]1OC(O)=C2C1=NC1=C(C(=O)COC1)[C@H]2c1ccc(F)c(Cl)c1 (stereo in doubt; 39a), the Efficacy falls from 104% to 74%.

Compared with CC[C@H]1OC(O)=C2C1=NC1=C(C(=O)COC1(C)C)[C@H]2c1ccc(F)c(Br)c1 (stereo in doubt; 38a), CCC[C@H]1OC(O)=C2C1=NC1=C(C(=O)COC1)[C@H]2c1ccc(C)c(Br)c1 (stereo in doubt; 46a) is higher in Efficacy: 77% for the first, 81% for the second.

First: CCC[C@H]1OC(O)=C2C1=NC1=C(C(=O)COC1)[C@H]2c1ccc(F)c(I)c1 (stereo in doubt; 41a)
Second: CCC[C@H]1OC(O)=C2C1=NC1=C(C(=O)COC1)[C@H]2c1ccc(Cl)c(Cl)c1 (stereo in doubt; 42a)
The Efficacy of the first is lower: 81% for the first, 87% for the second.

Going from CCC[C@H]1OC(O)=C2C1=NC1=C(C(=O)COC1)[C@H]2c1ccc(Cl)c(Cl)c1 (stereo in doubt; 42b) to CCC[C@H]1OC(O)=C2C1=NC1=C(C(=O)COC1)[C@H]2c1ccc(Cl)c(Br)c1 (stereo in doubt; 43a), the Efficacy rises from 62% to 90%.

First: CCC[C@H]1OC(O)=C2C1=NC1=C(C(=O)COC1)[C@H]2c1ccc(Cl)c(Br)c1 (stereo in doubt; 43b)
Second: CCC[C@H]1OC(O)=C2C1=NC1=C(C(=O)COC1)[C@H]2c1ccc(Br)c(Cl)c1 (stereo in doubt; 44a)
The Efficacy of the first is lower: 99% for the first, 121% for the second.

First: CCC[C@H]1OC(O)=C2C1=NC1=C(C(=O)COC1)[C@H]2c1ccc(Br)c(Cl)c1 (stereo in doubt; 44b)
Second: CCC[C@H]1OC(O)=C2C1=NC1=C(C(=O)COC1)[C@H]2c1ccc(Br)c(Br)c1 (stereo in doubt; 45a)
The Efficacy of the first is lower: 92% for the first, 104% for the second.

First: CCC[C@H]1OC(O)=C2C1=NC1=C(C(=O)COC1)[C@H]2c1ccc(Br)c(Br)c1 (stereo in doubt; 45b)
Second: CCC[C@H]1OC(O)=C2C1=NC1=C(C(=O)COC1)[C@H]2c1ccc(C)c(Br)c1 (stereo in doubt; 46b)
The Efficacy of the first is higher: 108% for the first, 87% for the second.

First: CC[C@H]1OCC(O)=C2C1=NC1=C(C(=O)COC1)[C@H]2c1ccc(F)c(Cl)c1 (stereo in doubt; 72a) [listing 1 of 2 here]
Second: CC[C@H]1OCC(O)=C2C1=NC1=C(C(=O)COC1)[C@H]2c1ccc(F)c(I)c1 (stereo in doubt; 73a) [listing 1 of 2 here]
The Efficacy of the first is lower: 66% for the first, 69% for the second.

The molecules below were run against Sulfonylurea receptor 2, Kir6.2 (Homo sapiens, UniProt O60706+Q14654) (assay: Ability to open human urinary bladder Kir6.2 channel containing SUR2B in Ltk cells by FLIPR assay).
Chain of Sulfonylurea receptor 2, Kir6.2 (Q14654 whole entry): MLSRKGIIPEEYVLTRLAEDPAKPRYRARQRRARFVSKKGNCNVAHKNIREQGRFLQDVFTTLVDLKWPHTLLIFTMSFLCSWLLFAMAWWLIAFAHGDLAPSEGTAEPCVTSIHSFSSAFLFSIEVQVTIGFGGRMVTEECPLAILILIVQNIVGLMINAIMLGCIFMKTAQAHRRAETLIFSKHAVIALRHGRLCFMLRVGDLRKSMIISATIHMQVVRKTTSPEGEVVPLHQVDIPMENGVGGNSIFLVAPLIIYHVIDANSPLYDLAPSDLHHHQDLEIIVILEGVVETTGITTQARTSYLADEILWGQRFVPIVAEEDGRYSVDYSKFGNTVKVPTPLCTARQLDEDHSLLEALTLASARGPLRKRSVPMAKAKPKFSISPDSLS
Chain of Sulfonylurea receptor 2, Kir6.2 (O60706 whole entry): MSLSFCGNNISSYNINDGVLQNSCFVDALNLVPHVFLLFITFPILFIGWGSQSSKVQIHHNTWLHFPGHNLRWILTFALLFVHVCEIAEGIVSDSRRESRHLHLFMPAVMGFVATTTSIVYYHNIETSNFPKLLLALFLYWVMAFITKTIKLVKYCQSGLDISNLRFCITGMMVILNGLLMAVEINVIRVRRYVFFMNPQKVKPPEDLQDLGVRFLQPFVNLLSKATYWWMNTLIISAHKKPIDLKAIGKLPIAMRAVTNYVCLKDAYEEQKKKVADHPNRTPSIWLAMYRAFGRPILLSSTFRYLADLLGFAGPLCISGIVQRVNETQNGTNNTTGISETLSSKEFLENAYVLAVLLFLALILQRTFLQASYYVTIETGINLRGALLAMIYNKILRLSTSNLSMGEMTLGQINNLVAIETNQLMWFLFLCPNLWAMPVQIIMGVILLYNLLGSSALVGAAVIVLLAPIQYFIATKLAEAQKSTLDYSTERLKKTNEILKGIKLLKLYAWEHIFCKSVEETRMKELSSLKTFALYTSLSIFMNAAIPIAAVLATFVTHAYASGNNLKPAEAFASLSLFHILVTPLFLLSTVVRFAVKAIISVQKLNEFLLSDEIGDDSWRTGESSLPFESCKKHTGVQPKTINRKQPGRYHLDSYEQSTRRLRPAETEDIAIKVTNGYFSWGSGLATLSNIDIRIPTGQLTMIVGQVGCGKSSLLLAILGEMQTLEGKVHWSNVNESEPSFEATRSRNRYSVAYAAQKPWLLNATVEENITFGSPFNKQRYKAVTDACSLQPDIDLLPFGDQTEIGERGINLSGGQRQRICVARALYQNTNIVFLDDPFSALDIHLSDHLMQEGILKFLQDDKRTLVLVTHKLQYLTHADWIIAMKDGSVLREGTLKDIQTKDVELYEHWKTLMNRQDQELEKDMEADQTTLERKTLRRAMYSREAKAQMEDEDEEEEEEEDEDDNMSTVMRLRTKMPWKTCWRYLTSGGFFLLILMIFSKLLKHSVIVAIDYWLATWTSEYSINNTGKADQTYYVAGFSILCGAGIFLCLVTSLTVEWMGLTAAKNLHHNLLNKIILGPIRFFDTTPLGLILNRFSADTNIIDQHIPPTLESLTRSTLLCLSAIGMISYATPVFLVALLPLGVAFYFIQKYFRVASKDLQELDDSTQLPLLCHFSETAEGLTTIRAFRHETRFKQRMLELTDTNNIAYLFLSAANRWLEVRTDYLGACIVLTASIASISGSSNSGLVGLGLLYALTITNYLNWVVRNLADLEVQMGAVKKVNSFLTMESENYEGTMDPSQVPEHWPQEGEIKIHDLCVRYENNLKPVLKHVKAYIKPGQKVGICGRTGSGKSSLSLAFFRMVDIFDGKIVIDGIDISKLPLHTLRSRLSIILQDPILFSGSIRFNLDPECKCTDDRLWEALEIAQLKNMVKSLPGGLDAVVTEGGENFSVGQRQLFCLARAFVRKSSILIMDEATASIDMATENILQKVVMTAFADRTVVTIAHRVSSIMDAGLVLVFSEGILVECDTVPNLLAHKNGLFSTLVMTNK
Assay type: functional, cell-based
How it was run: as §1

Compared with CC[C@H]1OCC(O)=C2C1=NC1=C(C(=O)COC1)[C@H]2c1ccc(F)c(Cl)c1 (stereo in doubt; 72a) [listing 2 of 2 here], CC[C@H]1OCC(O)=C2C1=NC1=C(C(=O)COC1)[C@H]2c1ccc(F)c(I)c1 (stereo in doubt; 73a) [listing 2 of 2 here] is 2.8-fold lower in EC50: 3.63 µM for the first, 1.29 µM for the second.

First: CC[C@H]1OCC(O)=C2C1=NC1=C(C(=O)COC1)[C@H]2c1ccc(F)c(Cl)c1 (stereo in doubt; 72b)
Second: CC[C@H]1OCC(O)=C2C1=NC1=C(C(=O)COC1)[C@H]2c1ccc(F)c(I)c1 (stereo in doubt; 73b)
The EC50 of the first is higher: over 10 µM for the first, 2.95 µM for the second. The second is the more potent here.

Compared with CC[C@H]1OCC(O)=C2C1=NC1=C(C(=O)COC1)[C@H]2c1ccc(Cl)c(Cl)c1 (stereo in doubt; 74a), CC[C@H]1OCC(O)=C2C1=NC1=C(C(=O)COC1)[C@H]2c1ccc(Cl)c(Br)c1 (stereo in doubt; 75a) is 1.6-fold higher in EC50: 0.468 µM for the first, 0.759 µM for the second. The first is the more potent here.

First: CC[C@H]1OCC(O)=C2C1=NC1=C(C(=O)COC1)[C@H]2c1ccc(Cl)c(Br)c1 (stereo in doubt; 75b)
Second: CC[C@H]1OCC(O)=C2C1=NC1=C(C(=O)COC1)[C@H]2c1ccc(Br)c(Cl)c1 (stereo in doubt; 76a)
The EC50 of the first is 3.4-fold higher: 5.5 µM for the first, 1.62 µM for the second.

Compared with CC[C@H]1OCC(O)=C2C1=NC1=C(C(=O)COC1)[C@H]2c1ccc(Br)c(Br)c1 (stereo in doubt; 77a), CC[C@H]1OCC(O)=C2C1=NC1=C(C(=O)COC1)[C@H]2c1ccc(C)c(Br)c1 (stereo in doubt; 78a) is 2.3-fold higher in EC50: 0.309 µM for the first, 0.724 µM for the second. The first is the more potent here.

First: CC[C@H]1OCC(O)=C2C1=NC1=C(C(=O)COC1)[C@H]2c1ccc(Br)c(Br)c1 (stereo in doubt; 77b)
Second: CC[C@H]1OCC(O)=C2C1=NC1=C(C(=O)COC1)[C@H]2c1ccc(C)c(Br)c1 (stereo in doubt; 78b)
The EC50 of the first is 13-fold lower: 0.427 µM for the first, 5.62 µM for the second. The first is the more potent here.
